# ChEMBL document CHEMBL1142147, “Action of disinfectant quaternary ammonium compounds against Staphylococcus aureus” (2007)
# Calls of active or inactive are those of the source. No cut-off for these calls is given here.
# Tests used:
# Staphylococcus aureus [1] = experiment: Antibacterial activity against 10^5 CFU/ml Staphylococcus aureus ATCC 6538 after 48 hrs; assay type: functional; details: ATCC 6538, 48 h
# Outline: (§1)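 Spots of 5 μl inoculum (10-fold dilutions, 1 × 10⁹ to 1 × 10⁵ CFU/ml in HEPES) applied in triplicate. Incubated at 35°C and read visually at 24 and 48 h. MIC taken as no growth or <10 colonies in every spot of the triplicate.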
# Staphylococcus aureus [2] = experiment: Antibacterial activity against 10^6 CFU/ml Staphylococcus aureus ATCC 6538 after 48 hrs; assay type: functional; details: ATCC 6538, 48 h; outline: as §1
# Staphylococcus aureus [3] = experiment: Antibacterial activity against 10^7 CFU/ml Staphylococcus aureus ATCC 6538 after 48 hrs; assay type: functional; details: ATCC 6538, 48 h; outline: as §1
# Staphylococcus aureus [4] = experiment: Antibacterial activity against 10^8 CFU/ml Staphylococcus aureus ATCC 6538 after 48 hrs; assay type: functional; details: ATCC 6538, 48 h; outline: as §1
# Staphylococcus aureus [5] = experiment: Antibacterial activity against 10^9 CFU/ml Staphylococcus aureus ATCC 6538 after 48 hrs; assay type: functional; details: ATCC 6538, 48 h; outline: as §1
# Staphylococcus aureus [6] = experiment: Loss of membrane integrity in Staphylococcus aureus ATCC 6538 at above 4.5 ug/ml; assay type: functional, organism-based
# Outline: (§2)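 Cells (final 2 × 10⁹ CFU/ml) exposed to 4.5 to 18 μg/ml biocide or HEPES at 25°C, shaken. Samples filtered (0.45 μm) at timed points up to 240 min. K⁺ measured by flame emission at 766.5 nm and 260-nm material by A260. Each expressed as percent of the maximal pool (cetrimide 1 mM; TCA extraction). Mean % leakage at 30 min plotted against concentration.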
# Staphylococcus aureus [7] = experiment: Induction of membrane collapse in Staphylococcus aureus ATCC 6538 at 12 ug/ml; assay type: functional, organism-based; outline: as §2
# Staphylococcus aureus [8] = experiment: Reduction of cell count in Staphylococcus aureus ATCC 6538 between 6 to 18 hrs exposure; assay type: functional; parameters: scale not given: the % may be the effect or the level left
# Outline: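 Cells pre-exposed 4 h at 35°C to 9 μg/ml biocide, neutralized, washed, and held in HEPES at 35°C. Samples taken at 0 to 48 h, serially diluted, plated on TSA, incubated 18 h at 37°C and counted as CFU/ml.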
# Staphylococcus aureus [9] = experiment: Induction of autolysis in Staphylococcus aureus ATCC 6538 at 9 ug/ml; assay type: functional, organism-based
# Outline: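 Washed cells (final 2 × 10⁹ CFU/ml) held with biocide at 9 μg/ml in HEPES at 35°C for 4 h, shaken. Then neutralized with lecithin/Tween 80, washed, and resuspended in HEPES at 35°C. Filtrates (0.45 μm) taken at 0, 2, 4, 18, 22 and 24 h and read at A260. Autolysis taken as 260-nm leakage above the TCA-extractable pool.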
# Staphylococcus aureus [10] = experiment: Intracellular coagulation in Staphylococcus aureus ATCC 6538 at tested concentrations 4.5, 9, 12 and 15 ug/ml; assay type: functional, organism-based
smiles,measurement,setting,value
CCCCCCCCCC[N+](C)(C)CCCCCCCCCC.[Cl-] [DIDECYLDIMETHYLAMMONIUM CHLORIDE],MIC,Staphylococcus aureus [1],0.4 µg/mL
same,MIC,Staphylococcus aureus [2],0.4 µg/mL
same,MIC,Staphylococcus aureus [3],0.4 µg/mL
same,MIC,Staphylococcus aureus [4],0.6 µg/mL
same,MIC,Staphylococcus aureus [5],1.6 µg/mL
same,Activity,Staphylococcus aureus [6],Active
same,Activity,Staphylococcus aureus [7],Active
same,Activity,Staphylococcus aureus [8],90%
same,Activity,Staphylococcus aureus [9],Active
same,Activity,Staphylococcus aureus [10],inactive
